# Screens deposited in PubChem by Broad Institute.
# T cruzi intra – intracellular Trypanosoma cruzi inhibition | intracellular Trypanosoma cruzi in host cells, plate reader | activity score (inhibition), % at 5.01 µM | AID 651903 | 22,000 compounds, 4.9% hits; in the data active = activity score above about 55%;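 also: parasites and compound incubated about four days before reading; 0% = median of neutral control wells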
# A1 apoptosis 2 – blocks A1, raising caspase activity | MEF A1-2A-BIM cells, caspase-Glo luminescence, 3 h; percent of clofoctol response, DMSO zero | caspase activation, % (no concentration beside the values) | 24,000 tested, under 10 active; in the data active = caspase activation above about 5.9%
#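 System: mouse embryonic fibroblasts co-expressing A1 and BIM (A1-2A-BIM), primed for A1 dependence; amount: 2500 cells/well; doses: 50 nL pinned compound; schedule: cells settled overnight, compound exposure 3 h at 37 °C, 5% CO2; detection: Caspase-Glo 3/7 luminescence, 1 h at room temperature; read-out: Caspase-3/7 activation, seen as rise in luminescence signal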
# INS-1E rescue – preserves ATP levels in cytokine-treated INS-1E cells; INS-1E cytokine-induced death, ATP luminescence, 48 h; normalised: neutral wells 0, positive control 100; protection from cytokine-induced ATP loss, % at 10 µM; 20,000 compounds, 0.1% hits;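 active = mean replicate protection from cytokine-induced ATP loss at least 50% and at least 75% of replicates each reaching 50%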
#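 Test system: INS-1E rat cells | Quantity: 8000 cells per well | Medium: Phenol-red-free RPMI with 5% fetal bovine serum | Reagent: Cytokine cocktail of IFN-γ, TNF-α and IL-1β | Doses: One compound concentration, pin transfer | Timing: 48 h co-treatment, 10 min post-lysis read | Technique: Luminescent ATP assay (CellTiter-Glo)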
# * marks the source's active call; other numbers are inactive results; ? = inconclusive; . = no result given. The full list was thinned out, with hits kept by preference.
SMILES,T cruzi intra,A1 apoptosis 2,INS-1E rescue
C[C@@H]1CN([C@@H](C)CO)C(=O)c2cc(NC(=O)Nc3ccc4c(c3)OCO4)ccc2O[C@@H](C)CCCCO[C@H]1CN(C)Cc1ccc(C(F)(F)F)cc1,.,-1,.
O=C(CCCCCC(=O)Nc1ccccc1O)N/N=C/c1ccc(CO)o1,-4,0,13
O=C(N/N=C/c1cc(Br)cc(Br)c1O)c1ccccc1O,83*,-7,-125
Cc1ccc(S(=O)(=O)N(C)C[C@H]2Oc3ccc(NS(=O)(=O)c4ccc(Cl)cc4)cc3CC(=O)N([C@@H](C)CO)C[C@H]2C)cc1,?,1,-18
C[C@H]1CN([C@@H](C)CO)C(=O)c2cccc(NC(=O)c3ccncc3)c2O[C@H]1CN(C)C(=O)NC1CCCCC1,71*,2,1
C[C@@H]1CN([C@H](C)CO)C(=O)c2cccc(NC(=O)c3ccc(-c4nccs4)cc3)c2O[C@@H]1CN(C)Cc1ccc2c(c1)OCO2,15,0,-5
CC1(C)[C@H]2CC=C(/C=N\NC(=O)c3ccccn3)[C@@H]1C2,-1,-1,-6
C[C@@H]1CN([C@@H](C)CO)C(=O)c2cccc(NC(=O)c3ccncc3)c2O[C@@H]1CN(C)Cc1ccc2c(c1)OCO2,-1,2,3
C[C@@H]1CN([C@H](C)CO)C(=O)c2cccc(NC(=O)CCCCCC(=O)Nc3ccccc3N)c2O[C@@H]1CN(C)S(=O)(=O)c1ccc(F)cc1,61*,.,-8
CC(=O)O[C@@H]1[C@H](c2ccc(=O)oc2)C2[C@H](C)C[C@H]3[C@@H](CC[C@@H]4C[C@@H](O)CC[C@@]43C)[C@]23O[C@H]13 (stereo not given in full),.,0,.
C[C@H](CO)N1C[C@H](C)[C@H](CN(C)Cc2ccc(Cl)c(Cl)c2)Oc2c(NC(=O)Nc3ccccc3)cccc2C1=O,16,0,-46
C[C@@H]1CN([C@H](C)CO)C(=O)c2cc(NC(=O)Nc3ccc(F)cc3)ccc2O[C@@H](C)CCCCO[C@H]1CN(C)C(=O)Nc1ccc(C(F)(F)F)cc1,.,0,.
COc1ccc(CN(C)C[C@@H]2Oc3ccc(NC(=O)Cc4ccccc4)cc3CC(=O)N([C@@H](C)CO)C[C@@H]2C)cc1,67*,0,-4
COc1ccc(CN(C)C[C@@H]2Oc3c(NC(=O)c4nc5ccccc5s4)cccc3C(=O)N([C@H](C)CO)C[C@H]2C)cc1,57*,-1,-18
C[C@H](CO)N1C[C@H](C)[C@H](CN(C)C(=O)Nc2ccc(F)cc2)OCCCC[C@H](C)Oc2ccc(NC(=O)Nc3ccc(F)cc3)cc2C1=O,.,0,.
O=C(CCCCCCC(=O)Nc1ccccc1O)N/N=C/[C@H](O)[C@@H](O)[C@H](O)[C@H](O)CO[C@H]1O[C@H](CO)[C@H](O)[C@H](O)[C@H]1O,2,.,-8
Cc1noc(C)c1S(=O)(=O)Nc1ccc2c(c1)C(=O)N([C@H](C)CO)C[C@@H](C)[C@H](CN(C)Cc1ccc(C(=O)Nc3ccccc3N)cc1)O2,52,1,-7
C[C@@H]1CN([C@H](C)CO)C(=O)Cc2cc(NC(=O)CCCCCC(=O)Nc3ccccc3N)ccc2O[C@@H]1CN(C)Cc1ccc(Cl)c(Cl)c1,66*,.,-2
COc1ccc(S(=O)(=O)Nc2ccc3c(c2)CC(=O)N([C@@H](C)CO)C[C@@H](C)[C@@H](CN(C)S(=O)(=O)c2ccc(Cl)cc2)O3)cc1,60*,.,7
C[C@@H]1CN([C@H](C)CO)C(=O)Cc2cc(NC(=O)Nc3cccc4ccccc34)ccc2O[C@@H]1CN(C)Cc1ccc(Oc2ccccc2)cc1,69*,1,-16
C[C@@H]1CN([C@@H](C)CO)C(=O)c2cccc(NC(=O)c3nc4ccccc4s3)c2O[C@@H]1CN(C)Cc1ccc(C(=O)Nc2ccccc2N)cc1,?,.,30
C[C@H]1CN([C@@H](C)CO)C(=O)c2cc(NS(=O)(=O)c3cccs3)ccc2O[C@@H]1CN(C)Cc1ccc(C(F)(F)F)cc1,.,0,.
C=CCNC(=O)[C@@H]1[C@H]2C(=O)O[C@H](c3ccccc3)[C@H](c3ccccc3)N2[C@H](c2ccccc2OCCO)[C@@]12C(=O)Nc1ccc(C#CC3=CCCCC3)cc12,.,4,.
COc1cc(/C=C/C=N/NC(=O)c2ccc(C(=O)NO)cc2)ccc1O,-9,-1,-4
COc1cc(Br)cc(/C=N/NC(=O)c2ccc(C(=O)NO)cc2)c1O,-10,-3,32
SMILES,T cruzi intra,A1 apoptosis 2,INS-1E rescue
C[C@@H]1CN([C@H](C)CO)C(=O)Cc2cc(NC(=O)Nc3ccc(F)cc3)ccc2O[C@H]1CN(C)Cc1ccc(Oc2ccccc2)cc1,?,.,-68
O=C(CCCCCCC(=O)N/N=C/c1ccc(CO)o1)NO,-3,.,52*
C[C@@H]1CN([C@@H](C)CO)C(=O)Cc2cc(NC(=O)NC3CCCCC3)ccc2O[C@@H]1CN(C)Cc1ccc(Oc2ccccc2)cc1,53,.,-17
C[C@@H]1CN([C@@H](C)CO)C(=O)c2cccc(NC(=O)c3ccncc3)c2O[C@H]1CN(C)CC1CC1,41,-2,11
Cc1ccc(S(=O)(=O)N(C)C[C@H]2Oc3c(NC(=O)NC4CCCCC4)cccc3C(=O)N([C@@H](C)CO)C[C@@H]2C)cc1,11,0,-1
COc1ccc(S(=O)(=O)Nc2ccc3c(c2)CC(=O)N([C@H](C)CO)C[C@H](C)[C@@H](CN(C)Cc2ccc(Cl)c(Cl)c2)O3)cc1,.,-1,.
C[C@H](CO)N1C[C@H](C)[C@H](CN(C)C(=O)Nc2ccc(C(F)(F)F)cc2)Oc2ccc(NC(=O)Nc3ccc(F)cc3)cc2C1=O,12,-2,-45
O=C(CCCCCCC(=O)Nc1ccccc1O)N/N=C/c1ccc(OCc2ccccc2)cc1O,78*,-2,10
Cc1noc(C)c1NC(=O)N(C)C[C@H]1OCCCC[C@H](C)Oc2ccc(NC(=O)CCC(F)(F)F)cc2C(=O)N([C@@H](C)CO)C[C@H]1C,.,-1,.
O=C(CCCCCC(=O)N/N=C/c1ccc(OCCO)cc1)NO,.,1,.
C[C@H](CO)N1C[C@H](C)[C@H](CN(C)S(=O)(=O)c2ccc(C#N)cc2)Oc2ncc(-c3cccc(C(F)(F)F)c3)cc2C1=O,10,0,.
C=CC[C@]1(C(=O)NCCCOC)N=C(c2ccc(OCCCO)cc2)O[C@H]1c1ccccc1,.,0,.
C[C@@H]1CCCCO[C@H](CN(C)Cc2ccc(C(F)(F)F)cc2)[C@@H](C)CN([C@H](C)CO)C(=O)c2cc(NC(=O)Nc3ccc(C(F)(F)F)cc3)ccc2O1,71*,1,-38
O=C(O)CCCCCCC(=O)N/N=C/c1ccc[nH]1,-36,.,-2
C[C@@H]1CCCCO[C@@H](CN(C)C(=O)Nc2ccc(C(F)(F)F)cc2)[C@H](C)CN([C@@H](C)CO)C(=O)c2cc(NS(=O)(=O)c3ccc(F)cc3)ccc2O1,.,0,.
C[C@@H]1CN([C@@H](C)CO)C(=O)Cc2cc(NC(=O)Nc3cccc4ccccc34)ccc2O[C@@H]1CN(C)Cc1ccccc1,67*,.,-22
COc1ccc(NC(=O)Nc2ccc3c(c2)C(=O)N([C@H](C)CO)C[C@H](C)[C@@H](CN(C)Cc2ccc(Cl)c(Cl)c2)OCCCC[C@@H](C)O3)cc1,59*,1,-45
